Compound activity (PubChem)
Compounds with a hit are over-represented: about 3.4% of the library has one in this group of screens.
TAAR1 antagonist: human TAAR1 antagonism; Q96RJ0; CHO RD-HGA16 TAAR1, Fluo-8 calcium fluorescence, antagonist; inhibition, % at 3 µM; 360,000 tested, 1.5% active;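 active means inhibition above a per-plate cutoff, the mean inhibition of test compounds on that plate plus 3 SD, cut at about 49% in these data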;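 further: 0% = DMSO plus EC80 beta-PEA response and 100% = DMSO alone without agonist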
Target sequence (Q96RJ0 whole entry, looked up): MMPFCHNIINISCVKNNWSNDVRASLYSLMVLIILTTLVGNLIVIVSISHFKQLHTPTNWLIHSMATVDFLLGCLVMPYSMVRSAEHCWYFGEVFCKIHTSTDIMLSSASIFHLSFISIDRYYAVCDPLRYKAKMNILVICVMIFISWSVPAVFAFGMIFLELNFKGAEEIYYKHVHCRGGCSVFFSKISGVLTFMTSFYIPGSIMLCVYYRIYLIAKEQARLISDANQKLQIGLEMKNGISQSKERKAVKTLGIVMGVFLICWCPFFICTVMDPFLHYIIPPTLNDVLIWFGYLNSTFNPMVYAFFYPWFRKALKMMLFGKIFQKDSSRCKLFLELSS
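Test system – hTAAR1-expressing CHO RD-HGA16 cells, Gα16-coupled · Also added – β-PEA at EC80 concentration, post-compound challenge · Compound – 3 µM, single point · Incubation – dye loading 75 min at 37 °C, then 30 min room temperature · Measured by – Fluo-8 intracellular calcium dye fluorescence, real-time kinetic reads · Benchmarks – vehicle and agonist controls · Replicates – singlicate, one well per test compound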
LANA-H2B inh: blocks KSHV LANA binding to histone H2A/H2B; cell-free LANA-H2A/H2B peptide, fluorescence polarization; 320,000 tested, 0.6% active; Q9QR71; inhibition, % (test concentration not listed); in the data active means inhibition mostly above about 10%, no sharp cut-off; inactive means mostly below about 6.7%
GPR7 antag: antagonists of human GPR7 (neuropeptides B/W receptor 1). GPR7-expressing cells, fluorescence antagonist assay. 290,000 tested, 1.1% active. inhibition, % at 4.4 µM. P48145; in the data active means inhibition above about 16%, passing the limit was not always enough;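 further: cells stimulated with the agonist NPW; 0% = agonist with vehicle and 100% = vehicle without agonist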
Target sequence (P48145 whole entry, looked up): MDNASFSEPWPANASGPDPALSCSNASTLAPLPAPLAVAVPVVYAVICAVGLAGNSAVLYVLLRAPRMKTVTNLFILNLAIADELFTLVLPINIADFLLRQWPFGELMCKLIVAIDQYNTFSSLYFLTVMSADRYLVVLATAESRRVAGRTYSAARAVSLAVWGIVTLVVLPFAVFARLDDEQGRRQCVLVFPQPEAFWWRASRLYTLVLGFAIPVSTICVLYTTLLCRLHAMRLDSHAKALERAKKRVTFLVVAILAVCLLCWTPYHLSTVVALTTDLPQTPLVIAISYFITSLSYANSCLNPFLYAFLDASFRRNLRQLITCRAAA
TAAR1 ag: agonists of human TAAR1 | CHO RD-HGA16 TAAR1, Fluo-8 calcium fluorescence; vehicle wells 0%, saturating PEA agonist 100% | activation, % at 3 µM | 360,000 tested, 0.99% active | Q96RJ0;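 active means activation above the mean activation of all test compounds in the run plus 3 SD, cut at about 38% in these data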
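test system = CHO RD-HGA16 cells carrying human TAAR1 plus Gα16 | schedule = 17-24 h seeding, 75 min 37 °C dye, 30 min RT | compound dosing = 3 µM single concentration | control set = DMSO and PEA EC100 | replicates = n 1 | signal = Fluo-8 fluorescence, 5 s baseline then 140 s kinetic read | measure = percent activation vs PEA EC100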
TRPN1 ag: activates the zebrafish TRPN1 channel; 220,000 tested, 0.18% active; HEK293 zebrafish TRPN1-YFP, Fluo-8 calcium fluorescence; 100% = response to 87 µM carbachol; activation, % at 3 µM; AID 1424;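 active means activation above its plate's cutoff, the mean activation of test wells on that plate plus 3 SD, cut at about 19% in these data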;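 further: 0% = DMSO alone and 100% = 87 µM carbachol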
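Material: zebrafish TRPN1-YFP in HEK293 cells. Doses: one dose of 3 µM, 0.3% DMSO. Incubation: dye 1 h 37 °C plus 30 min RT. Measured by: intracellular calcium fluorescence with Fluo-8.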
TRPML3 agonist: activates the human TRPML3 channel. HEK293 TRPML3-YFP, Fluo-8 calcium fluorescence; 100% = the carbachol control signal. activation, % at 3 µM. 220,000 tested, 0.29% active. AID 1448;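 active means activation above its plate's cutoff, the mean activation of the plate's test wells plus 3 SD, cut at about 12% in these data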;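 further: 0% = DMSO only wells and 100% = carbachol wells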
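Test system: TRPML3-YFP stable HEK293 cells. Doses: single point at 3 µM. Incubation: dye loading 1 h 37 °C then 30 min ambient, 125 s read. Signal: Fluo-8 calcium dye fluorescence, ex 470-495, em 515-575 nm. Measure: percent activation from peak-to-basal fluorescence ratio, scaled between DMSO and carbachol.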
TAAR1 ag conf: confirmation of human TAAR1 agonists. CHO RD-HGA16 TAAR1, Fluo-8 calcium fluorescence; scaled: DMSO 0%, maximal phenethylamine 100%. activation, % at 3 µM. 2,400 tested, 82% active. AID 651783. shares compounds with TAAR1 ag;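 active means activation above a cutoff set at the run's mean compound activation plus 3 SD, cut at about 39% in these data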
Ga16 nonsel ag: counter-screen for TAAR1 agonists: nonselective agonists in parental cells | shares compounds with TAAR1 ag | CHO-Ga16 parental, Fluo-8 calcium fluorescence; normalized to maximal ATP response, DMSO zero | activation, % at 3 µM | 2,400 tested, 50% active;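 active means activation above the run cutoff, the mean activation over all tested wells plus 3 SD, cut at about 12% in these data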;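 further: 0% = DMSO wells and 100% = maximal ATP response on the peak over basal ratio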
TAAR1 desensitize: counter-screen for human TAAR1 agonists: agonists that desensitize TAAR1 | CHO RD-HGA16 hTAAR1, Fluo-8 calcium, beta-PEA response inhibition | shares compounds with TAAR1 ag | inhibition, % at 3 µM | 2,400 tested, 46% active | AID 651951;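 active means inhibition above the run cutoff, the mean inhibition of all test compounds plus 3 SD, cut at about 49% in these data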;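 further: beta-PEA stimulus applied at its EC80; loss of beta-PEA calcium signal after compound pretreatment read as receptor desensitization; 0% = DMSO with beta-PEA at EC80 and 100% = DMSO alone without agonist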
Ga16 nonsel ant: counter-screen for TAAR1 agonists: nonselective Ga16 antagonists. shares compounds with TAAR1 ag. CHO-Ga16 ATP-induced calcium, Fluo-8 fluorescence. inhibition, % at 3 µM. 2,400 tested, 39% active;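 active means inhibition above the plate's mean compound inhibition plus 3 SD, computed per plate, cut at about 22% in these data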;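 further: 0% = EC80 ATP with DMSO and 100% = DMSO wells without ATP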
* marks the source's active call; other numbers are inactive results; . = no result given.

SMILES	TAAR1 antagonist	LANA-H2B inh	GPR7 antag	TAAR1 ag	TRPN1 ag	TRPML3 agonist	TAAR1 ag conf	Ga16 nonsel ag	TAAR1 desensitize	Ga16 nonsel ant
O=C1CCC(OCc2ccccc2)CCN1[C@H](CSc1ccccc1)Cc1ccccc1 (some centres undefined)	35	.	.	3	.	.	.	.	.	.
COC(=O)C1=C(C)N(Cc2ccccc2C(F)(F)F)C(=NCc2ccccc2C(F)(F)F)NC1c1ccc(Cl)cc1 (centres undefined)	-25	.	.	1	.	.	.	.	.	.
O=c1[nH]cnc(O)c1C(c1ccc([N+](=O)[O-])cc1)c1c(O)nc[nH]c1=O	2	-2	9	3	.	.	.	.	.	.
COC(=O)c1cccc(C(=O)N2CCCC(C(=O)c3cccc(OC(C)C)c3)C2)c1 (centres undefined)	-4	-3	-3	53*	.	.	-2	2	6	6
FC(F)(F)c1cc(CCN2CCNC[C@@H]2Cc2ccccc2)cc(C(F)(F)F)c1	-1	6	.	57*	.	.	58*	17*	33	18
CCC(c1nnnn1Cc1ccco1)N(CCc1ccccc1)Cc1cc2cc(C)ccc2[nH]c1=O (centres undefined)	.	2	.	.	.	.	.	3	.	6
Brc1ccc(-c2csc(N3CCc4ccccc4C3)n2)cc1	5	-3	-5	50*	0	1	13	5	-1	7
COc1ccc(NC(=O)C2CC(=O)NC(Nc3cccc(C)c3)=N2)cc1 (centres undefined)	8	6	-5	51*	1	1	54*	3	14	8
Oc1cc2c(cc1CN1CCc3ccccc3C1)OCO2	-7	6	-2	69*	.	.	22	2	0	0
COC(=O)CN1C(=O)[C@H]2[C@@H](/C=C/c3ccccc3)N3C(=O)CN(Cc4ccc(-c5ccccc5)cc4)C(=O)[C@@]3(C)[C@H]2C1=O	-6	1	.	0	.	.	.	.	.	.
Cc1cc(NC(=O)CSc2nc(-c3ccco3)cc(C(F)(F)F)n2)no1	18	0	1	44*	2	1	-1	5	3	11
CCCCCCCCN1C(=O)[C@@H](CC(=O)NCC2CCCCC2)C[C@@]2(C(=O)OC)C1=C[C@H](C(C)(C)C)O[C@@H]2C	-28	.	.	4	.	.	.	.	.	.
CCC1CCCCN1C(=O)c1ccc(OC2CCN(C(=O)CCOC)CC2)cc1 (centres undefined)	-2	8	-6	0	.	.	.	.	.	.
O=C(Cn1nnc(N2CCCCC2)n1)NN=Cc1ccccc1O	-12	.	.	49*	.	.	64*	2	11	1
C[C@@H](NC(=O)c1nc[nH]c1C(=O)OCc1ccccc1)c1ccccc1	32	10	.	22	.	.	.	.	.	.
O=C(NNC(=S)NC(=O)C12CC3CC(CC(C3)C1)C2)c1ccncc1	93*	-2	1	155*	85*	54*	122*	103*	72*	55*
O=C(NCCc1ccc(Cl)cc1)c1ccc2c(=O)[nH]c3c(C(=O)NCC4CCCO4)sc(=S)n3c2c1 (centres undefined)	1	.	.	-1	.	.	.	.	.	.
CCCOc1cc(C)c(S(=O)(=O)N2CCN(C)CC2)cc1C	-26	10	-6	46*	-1	0	42*	0	-5	-3
CC1OC2CC(=O)OC2C2=C1C(=O)c1c(O)cccc1C2=O (centres undefined)	58*	.	.	64*	.	.	69*	41*	71*	62*
Cc1ccnc(N/C=C(\C#N)c2nc(-c3cccc(Br)c3)cs2)c1	68*	-14	-3	124*	4	2	77*	86*	68*	63*
O=C(NCC(c1ccco1)N1CCc2ccccc2C1)C(=O)Nc1ccc(F)cc1F (centres undefined)	14	-5	.	58*	.	.	41*	5	10	16
CCCn1c(SCC(=O)N2CCc3ccccc3C2)nc(O)cc1=O	.	-2	.	.	.	.	.	0	.	1
O=C(NNC(=S)NC(=O)c1cccs1)c1ccc(O)cc1	-19	8	2	-1	.	.	.	.	.	.
COc1ccc(Br)cc1S(=O)(=O)N(CC(=O)N1CCN(C)CC1)c1ccccc1	-6	0	-6	2	.	.	.	.	.	.
N#Cc1cccc(NC(=O)Nc2cccs2)c1	17	-12	-5	58*	6	4	74*	16*	40	27*
SMILES	TAAR1 antagonist	LANA-H2B inh	GPR7 antag	TAAR1 ag	TRPN1 ag	TRPML3 agonist	TAAR1 ag conf	Ga16 nonsel ag	TAAR1 desensitize	Ga16 nonsel ant
O=C(Cc1c[nH]c2ccccc12)Nc1ccc(Nc2cccnc2)c(Br)c1	42	.	.	2	.	.	.	.	.	.
C=CCOC(=O)C(=O)/C=C/c1coc2ccccc2c1=O	16	-2	-10	53*	1	1	36	23*	-4	13
O=C(NCc1ccccc1)[C@@H]1CCCN1C(=O)[C@H]1CCCN1C(=O)c1cc(F)cc(F)c1	6	.	.	1	.	.	.	.	.	.
c1ccc(SCCN2CCc3ccccc3C2)cc1	-6	1	-10	70*	0	0	80*	-1	37	1
COc1ccc2noc3c2c1C(=O)c1ccccc1-3	67*	167*	.	150*	.	.	74*	63*	75*	61*
CCCSc1ccc(C(=O)Nc2ccc(F)cc2F)cn1	29	-4	-1	67*	3	1	18	1	-12	2
O=C(N[C@H](C(=O)N1CCC[C@H]1C(=O)NCCc1ccccc1Cl)c1ccccc1)C1CCCC1	12	.	.	24	.	.	.	.	.	.
COc1ccc(C2CC3(CC(C)(C)NC(=S)N3)Oc3cc(O)cc(C)c32)cc1 (centres undefined)	2	-1	-7	1	-1	0	.	.	.	.
O=C(O)C1CCCCC1C(=O)NCCc1ccc(F)cc1 (centres undefined)	34	-18	8	81*	1	0	93*	3	73*	7
Cc1cc(N2CCN(S(C)(=O)=O)C[C@@H]2C)ccc1N1CCN(Cc2ccccc2)[C@@H](C)C1	-20	.	.	5	.	.	.	.	.	.
Cc1ccc(NC(=O)c2oc3ccccc3c2COC(C)C)cc1S(=O)(=O)N1CCOCC1	41	2	.	4	.	.	.	.	.	.
O=C(CNC(=O)c1cccc(Cl)c1)N/N=C/C=C/c1ccccc1	31	5	-8	46*	-3	-1	77*	15*	67*	-4
CN(C(=O)[C@H]1O[C@@H](n2cnc(C(N)=O)n2)[C@H](O)[C@@H]1O)c1ccccc1	-2	.	.	2	.	.	.	.	.	.
CCCCCCCCN1C(=O)[C@@H](CC(=O)N2CCN(C(=O)C3CC3)CC2)C[C@@]2(C(=O)OC)C1=C[C@H](C(C)(C)C)O[C@@H]2C	-25	.	.	-3	.	.	.	.	.	.
